Measurements taken from publication PMC4758401 (Diabetes, Obesity & Metabolism, 2015).
Read-outs that look alike come from different tables or passages of the source.

Legend:
Format in all cases: in vivo, patients with type 1 diabetes
glucagon = conditions: for Reduction of AUC0–3 h for glucagon: p < 0.05
Method in brief: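 Same crossover design: test compound at 6, 9 or 12 mcg/U insulin or volume-matched placebo, each injected separately alongside subcutaneous regular insulin (30% reduced dose) just before a standard 600-kcal breakfast. Plasma immunoreactive glucagon was measured by radioimmunoassay in samples taken at −15, −5, 15, 30, 45, 60, 90, 120, 150 and 180 min. Incremental AUC0–3 h from baseline was compared with placebo by a linear mixed-effects model (sequence, period, treatment, random patient), two-sided 0.05.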

plasma glucose = test system: plasma glucose
[1] = Adverse events and hypoglycaemia
Method in brief: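 Four-way crossover in adults with type 1 diabetes, one visit per arm over 4 weeks. Before a 600-kcal breakfast, each arm received subcutaneous regular insulin at 30% below the usual rapid-analogue dose, plus a separate masked injection of test compound (6, 9 or 12 mcg/U insulin) or volume-matched placebo. Symptomatic hypoglycaemia was tracked for 24 h after dosing; adverse events were recorded on- and off-treatment.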

[2] = all ratios (6, 9 or 12 mcg/unit insulin)

CC[C@H](C)[C@H](NC(=O)[C@@H]1CCCN1C(=O)CNC(=O)[C@H](Cc1ccccc1)NC(=O)[C@H](CC(N)=O)NC(=O)[C@H](CC(N)=O)NC(=O)[C@H](CO)NC(=O)[C@H](CO)NC(=O)[C@H](Cc1c[nH]cn1)NC(=O)[C@@H](NC(=O)[C@H](CC(C)C)NC(=O)[C@H](Cc1ccccc1)NC(=O)[C@H](CC(N)=O)NC(=O)[C@H](C)NC(=O)[C@H](CC(C)C)NC(=O)[C@H](CCCNC(=N)N)NC(=O)[C@H](CCC(N)=O)NC(=O)[C@@H](NC(=O)[C@H](C)NC(=O)[C@@H]1CSSC[C@H](NC(=O)[C@@H](N)CCCCN)C(=O)N[C@@H](CC(N)=O)C(=O)N[C@@H]([C@@H](C)O)C(=O)N[C@@H](C)C(=O)N[C@@H]([C@@H](C)O)C(=O)N1)[C@@H](C)O)C(C)C)C(=O)N[C@@H](CC(C)C)C(=O)N1CCC[C@H]1C(=O)N1CCC[C@H]1C(=O)N[C@H](C(=O)N[C@@H](CC(N)=O)C(=O)N[C@H](C(=O)NCC(=O)N[C@@H](CO)C(=O)N[C@@H](CC(N)=O)C(=O)N[C@H](C(=O)N[C@@H](Cc1ccc(O)cc1)C(N)=O)[C@@H](C)O)C(C)C)[C@@H](C)O [pramlintide]
Reduction of AUC0–3 h for glucagon (glucagon; 6 mcg/U ratio vs placebo/insulin): 57% | Glucagon incremental AUC0–3 h, LS mean difference (glucagon; 6 mcg–placebo, p 0.041): -14.23 pg·h/mL | Glucagon incremental AUC0–3 h, LS mean difference (glucagon; 6–9 mcg, p 0.934): 0.57 pg·h/mL | Glucagon incremental AUC0–3 h, LS mean difference (glucagon; 6–12 mcg, p 0.945): -0.47 pg·h/mL | Reduction of AUC0–3 h for glucagon (glucagon; 9 mcg/U ratio vs placebo/insulin): 59% | Glucagon incremental AUC0–3 h, LS mean difference (glucagon; 9 mcg–placebo, p 0.034): -14.80 pg·h/mL | Glucagon incremental AUC0–3 h, LS mean difference (glucagon; 9–12 mcg, p 0.879): -1.05 pg·h/mL | Reduction of AUC0–3 h for glucagon (glucagon; 12 mcg/U ratio vs placebo/insulin): 55% | Glucagon incremental AUC0–3 h, LS mean difference (glucagon; 12 mcg–placebo, p 0.046): -13.75 pg·h/mL | Reduction of 0–3‐h glucagon increments (glucagon; [2]): > 50% | Reduction of AUC0–3 h for glucose (plasma glucose; 6 mcg/U ratio vs placebo/insulin, p < 0.001): 60% | Glucose incremental AUC0–3 h, LS mean difference (plasma glucose; 6 mcg–placebo, p <0.001): -205.98 mg·h/dL | Glucose incremental AUC0–3 h, LS mean difference (plasma glucose; 6–9 mcg, p 0.890): -6.04 mg·h/dL | Glucose incremental AUC0–3 h, LS mean difference (plasma glucose; 6–12 mcg, p 0.343): 40.63 mg·h/dL | Glucose incremental AUC0–3 h, LS mean difference (plasma glucose; 9 mcg–placebo, p <0.001): -199.93 mg·h/dL | Glucose incremental AUC0–3 h, LS mean difference (plasma glucose; 9–12 mcg, p 0.280): 46.67 mg·h/dL | Glucose incremental AUC0–3 h, LS mean difference (plasma glucose; 12 mcg–placebo, p <0.001): -246.60 mg·h/dL | Reduction of 0–3‐h glucose increments (plasma glucose; [2]): > 50% | Tolerability ([1]; all ratios (6, 9, 12 mcg/U insulin), single meal-time injection): well tolerated | Symptomatic hypoglycaemia ([1]; during the 24‐h period after pramlintide administration, all ratios): No symptomatic hypoglycaemia occurred | Nausea ([1]; one patient, accompanying each pramlintide/insulin ratio, able to complete each test meal): mild nausea | Mild, asymptomatic hypoglycaemia between test meal days ([1]; one patient, after pramlintide 12 mcg/U): hypoglycaemia 5 and 7 days after receiving pramlintide 12 mcg/U
